Assay [1] in a line: Inhibition of Toxoplasma gondii recombinant His6-tagged GSK-3 expressed in Escherichia coli using GS-1 peptide as substrate after 30 mins by scintillation counting analysis in presence of gamma-33P-ATP. The format is cell-free. Put shortly: (§1)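 His6-tagged recombinant GSK-3 expressed in E. coli (TOP10/pBAD-Thio-TOPO for P. falciparum and T. gondii, arabinose-induced; BL21(DE3)-pRARE2/pET15 for C. parvum, IPTG at 15 °C), Ni-NTA purified. Assayed with 40 μM GS-1 phosphopeptide, 15 μM γ-33P-ATP in pH 7.5 Tris buffer with MgCl2, EGTA, DTT, heparin, BSA; 30 min, 30 °C; P81 paper, phosphoric acid washes, scintillation counting. DMSO controls; dose-response IC50, triplicate points.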

A short description of assay [2]: Inhibition of Plasmodium knowlesi recombinant His6-tagged GSK-3 expressed in Escherichia coli using GS-1 peptide as substrate after 30 mins by scintillation counting analysis in presence of gamma-33P-ATP. Put shortly:
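P. knowlesi GSK3 gene in pBAD-Thio-TOPO, expressed in E. coli TOP10 (ampicillin, 37 °C, 0.02% arabinose for 4 h), Ni-NTA purified. Radiometric assay: 40 μM GS-1 peptide in buffer A pH 7.5 (MgCl2, EGTA, DTT, heparin, BSA) with 15 μM γ-33P-ATP, 30 min at 30 °C. P81 filter binding, scintillation counting. IC50 from triplicate dose-response curves.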

Assay [3] can be described thus: Inhibition of Plasmodium falciparum recombinant His6-tagged GSK-3 expressed in Escherichia coli using GS-1 peptide as substrate after 30 mins by scintillation counting analysis in presence of gamma-33P-ATP. Put shortly:
as §1

A short description of assay [4]: Inhibition of Plasmodium falciparum recombinant GSK-3 by radiometric protein kinase assay. Put shortly: as §1
The nature of assay [5]: Inhibition of pig GSK-3 by radiometric protein kinase assay. Set-up: species or system Sus scrofa. Put shortly: (§2)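 Native affinity-purified porcine GSK-3 in the radiometric assay: 40 μM GS-1 peptide, 15 μM γ-33P-ATP, pH 7.5 Tris/MgCl2/EGTA/DTT/heparin/BSA buffer, 30 min at 30 °C, P81 filter binding and scintillation counting. IC50 from dose-response curves with triplicate points; top concentration 10 or 100 μM.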

Assay [6] has as its target Glycogen synthase kinase-3 beta (Homo sapiens, UniProt P49841). Nature of the assay: Inhibition of human Nt-GST-tagged GSK-3beta. Put shortly: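 Recombinant human GSK-3 isoform assayed radiometrically: 40 μM GS-1 peptide in buffer A pH 7.5 with 15 μM γ-33P-ATP, 30 min at 30 °C. Read-out by P81 filter binding and scintillation. IC50 from triplicate dose-response curves; top inhibitor concentration 10, 25 or 100 μM.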

In assay [7] the target is Glycogen synthase kinase-3 (Sus scrofa, UniProt B2LUN4+I6LNT8). Description: Inhibition of pig GSK-3alpha/beta. Put shortly:
as §2

Assay [8] in a line: Inhibition of Leishmania donovani GSK-3.
Assay [9] is described as follows: Inhibition of Trypanosoma brucei GSK-3.
Assay [10] is described as follows: Inhibition of Trypanosoma cruzi GSK-3.
Assay [11] in a line: Inhibition of Cryptosporidium parvum recombinant His6-tagged GSK-3 expressed in Escherichia coli using GS-1 peptide as substrate after 30 mins by scintillation counting analysis in presence of gamma-33P-ATP. Put shortly: as §1

pIC50: −log10 of the molar value.

As a reminder, the pIC50 is the IC50 on a negative log10 scale, so that one unit is a factor of ten. By IC50 is commonly meant the concentration that gives 50% inhibition. The low end stands for inhibition by little substance, the high end for a need for much substance.

Chain of Glycogen synthase kinase-3 beta (P49841 whole entry, canonical isoform): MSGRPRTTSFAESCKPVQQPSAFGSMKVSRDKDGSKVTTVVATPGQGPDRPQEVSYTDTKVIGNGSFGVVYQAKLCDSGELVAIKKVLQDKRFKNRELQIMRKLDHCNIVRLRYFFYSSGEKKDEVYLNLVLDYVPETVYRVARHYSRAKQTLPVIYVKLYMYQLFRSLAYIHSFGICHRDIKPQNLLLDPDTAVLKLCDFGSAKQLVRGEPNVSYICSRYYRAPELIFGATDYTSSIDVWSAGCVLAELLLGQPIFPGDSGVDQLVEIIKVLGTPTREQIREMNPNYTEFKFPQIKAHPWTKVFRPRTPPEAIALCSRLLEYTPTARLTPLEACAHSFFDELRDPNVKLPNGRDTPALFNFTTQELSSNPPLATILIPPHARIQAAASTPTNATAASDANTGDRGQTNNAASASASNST

Regarding `COc1ccccc1-c1c(C#N)c(N)nc2sc(C(=O)c3ccccc3)c(N)c12`, the negative logarithm of the IC50 (pIC50) in [1] was less than 4.00; in assay [2], 4.02; in assay [3] it was 5.22; in assay [4], 5.22; in assay [5], less than 4.00; in assay [6], less than 4.00. For the same molecule, the pIC50 was 4.10 in assay [8], less than 4.00 in assay [9], less than 4.00 in assay [10] and less than 4.00 in assay [11]. The molecule also gave an IC50 in [7] greater than 100 µM.
